We go through twelve compounds from PubChem BioAssay.

Assay [1] is described as follows: inhibitors of TNFa-induced NFkB p65 translocation, primary screen, imaging, HUVEC, MLSMR starter and 10KST1 sets (AID 438;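 active = inhibition above 20% together with a positive visual image hit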;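 note: compound added about 3h40 before a 20 min TNFalpha stimulation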;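 for inhibition: signal is the nuclear over cytoplasmic p65 intensity ratio per well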). The settings on record: HUVEC TNFa-induced p65 nuclear translocation; cell count: measured here: nuclei count (cytotoxicity indicator), at 2.08 µM; inhibition: at 2 µM, stronger effect = higher value, 0% TNFa-plus-vehicle, 100% no-TNFa wells.
Assay [2] can be described thus: endothelial E-selectin expression blockers – imaging, HUVEC, immunofluorescence, MLSMR starter and 10KST1 sets, primary screen (AID 487;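 active = visually confirmed hit in the image check and inhibition above 20%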;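 for inhibition: signal is fraction of cell area covered by stained E-selectin grains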;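 for nuclei count: 100% = median nuclei count of all wells on the same plate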). Particulars: HUVEC TNFalpha-induced E-selectin immunofluorescence imaging, at 2 µM; inhibition: stronger effect = higher value; nuclei count: measured here: cell number, toxicity.
A short description of assay [3]: Primary imaging screen for DUSP6 inhibitors that restore phospho-Erk in transfected HeLa cells, chemical complementation (AID 609;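 active = compounds giving at least 50% inhibition in the cell-based MKP-3 phosphatase rescue imaging test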;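 for inhibition: phospho-Erk level distribution per well compared with pooled transfected vehicle control wells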). The settings on record: HeLa MKP-3 transfected, phospho-Erk imaging KS statistic, at 10 µM, cells stimulated with TPA for 15 min.
The target in assay [4] is Dual specificity protein phosphatase 6 (Homo sapiens) (UniProt Q16828). The assay is described as above. The settings on record: HeLa MKP-3 transfected, phospho-Erk imaging KS statistic; at 10 µM; stronger effect = higher value; cells stimulated with TPA for 15 min.
In assay [5] the target is Voltage-gated potassium channel subunit beta-2 (Rattus norvegicus) (UniProt P62483). The assay is described as follows: inhibitors of rat Kvbeta2 reductase activity – biochemical, NADPH fluorescence, primary screen (AID 622;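 active = fluorescence slope higher than the sample average by over 3 SD, cut at about -0.22 in these data, passing the limit was not always enough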;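 note: slope of raw intensity against log time taken from 70 to 1610 s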). Particulars: recombinant KvBeta, 4-cyanobenzaldehyde reduction, at 10 µM, stronger effect = higher value.
For assay [6] the target is unchanged. The experiment in a line: enhancers of rat Kvbeta2 NADPH turnover – biochemical, NADPH fluorescence, primary screen (AID 623;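 active = NADPH fluorescence slope more negative than the mean of all samples by about 3 SD, 99.7% confidence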;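 note: fluorescence intensity change per second fitted from 20 to 320 s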). The settings on record: Recombinant KvBeta, NADPH fluorescence decrease slope, 10 min; at 10 µM; stronger effect = lower value.
In assay [7] the target is Alpha-2C adrenergic receptor (Homo sapiens) (UniProt P18825). The experiment in a line: compounds altering alpha2C-coupled GIRK flux – cell-based, HEK293 alpha2C/GIRK1/2, thallium flux, primary screen (AID 624).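 Note: slope of fluorescence ratio to pre-addition baseline per second over 15 to 24 s.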 Particulars: thallium flux BTC fluorescence, at 10 µM, actives lie on both sides.
A short description of assay [8]: inhibitors of larval lipid processing in zebrafish, primary screen, whole organism, PED6 fluorescence, gall bladder and intestine (AID 686;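 active = a full or partial loss of lipid-probe fluorescence in the fish gall bladder, intestine or both, judged by eye; inactive = no fluorescence loss, or compound toxic to the fish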;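 note: larvae 5 to 7 days old with five fish per well; signal comes from phospholipase A2 cleavage of quenched PED6 carried via bile; overnight exposure to compound and PED6 before scoring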). Particulars: Zebrafish larvae PED6 lipid processing, fluorescence scoring; screened at 20 µM (by protocol). In short, it runs like this:
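Test system – live zebrafish larvae aged 5-7 days, whole organism · Buffer or medium – E3 fish medium · Reagent – quenched phospholipase substrate PED6, 100 nM final, ingested by larvae · Doses – 20 µM single dose · Incubation – overnight compound and PED6 incubation · Technique – visual fluorescence microscopy scoring of gall bladder, gut · Read-out basis – visual per-well fluorescence inhibition score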

Assay [9] can be described thus: loss of swimming-algae plug formation – whole organism, Chlamydomonas reinhardtii, WT vs cilia-less mutant, absorbance, 96-well, primary screen (AID 463189;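 active = inhibition at or above 50% relative to wild type and mutant plate controls; inactive = inhibition below 50%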;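 note: 0% = wild type cc124 cells in DMSO and 100% = ciliumless bld1 mutant cells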). Particulars: Chlamydomonas reinhardtii gravitaxis, OD600 absorbance, 2 days; at 10 µM; stronger effect = higher value.
Where [10] appears, read: measured here: cell density z-score.
The mark [11] stands for this setting: measured here: nuclear c-Myc green intensity z-score.
The mark [12] stands for this setting: measured here: nuclear pErk red intensity z-score, stronger effect = higher value.

Each structure is given as a SMILES string. The source made the active and inactive calls.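 Rule for the calls, unless noted: active = fluorescence slope after compound addition differing from the mean of all screened samples at 99.7% confidence, in either direction; inactive = the rest.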

Sequence of Alpha-2C adrenergic receptor (Homo sapiens) (P18825 whole entry, looked up): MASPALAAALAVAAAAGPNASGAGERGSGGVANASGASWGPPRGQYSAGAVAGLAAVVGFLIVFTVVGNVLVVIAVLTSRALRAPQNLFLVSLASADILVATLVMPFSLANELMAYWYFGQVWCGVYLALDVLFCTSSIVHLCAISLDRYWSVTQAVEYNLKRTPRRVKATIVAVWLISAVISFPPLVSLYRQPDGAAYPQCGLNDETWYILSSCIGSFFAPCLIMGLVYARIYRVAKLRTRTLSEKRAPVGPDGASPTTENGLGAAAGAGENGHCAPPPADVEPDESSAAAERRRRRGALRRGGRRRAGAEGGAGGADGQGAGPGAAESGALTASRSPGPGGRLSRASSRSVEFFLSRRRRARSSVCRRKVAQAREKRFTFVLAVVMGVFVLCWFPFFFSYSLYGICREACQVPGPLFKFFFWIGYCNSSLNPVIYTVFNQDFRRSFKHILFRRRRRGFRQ
Sequence of Voltage-gated potassium channel subunit beta-2 (Rattus norvegicus) (P62483 whole entry, looked up): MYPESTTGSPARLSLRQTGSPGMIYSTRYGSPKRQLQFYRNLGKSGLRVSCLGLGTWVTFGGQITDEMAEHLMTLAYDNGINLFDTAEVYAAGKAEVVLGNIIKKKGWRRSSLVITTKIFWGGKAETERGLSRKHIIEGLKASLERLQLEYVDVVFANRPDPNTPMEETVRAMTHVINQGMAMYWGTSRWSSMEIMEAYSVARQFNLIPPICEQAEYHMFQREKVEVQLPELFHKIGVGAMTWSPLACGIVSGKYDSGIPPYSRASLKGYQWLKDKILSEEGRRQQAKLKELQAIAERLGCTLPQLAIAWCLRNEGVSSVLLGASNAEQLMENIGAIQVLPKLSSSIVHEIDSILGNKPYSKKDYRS
Sequence of Dual specificity protein phosphatase 6 (Homo sapiens) (Q16828 whole entry, looked up): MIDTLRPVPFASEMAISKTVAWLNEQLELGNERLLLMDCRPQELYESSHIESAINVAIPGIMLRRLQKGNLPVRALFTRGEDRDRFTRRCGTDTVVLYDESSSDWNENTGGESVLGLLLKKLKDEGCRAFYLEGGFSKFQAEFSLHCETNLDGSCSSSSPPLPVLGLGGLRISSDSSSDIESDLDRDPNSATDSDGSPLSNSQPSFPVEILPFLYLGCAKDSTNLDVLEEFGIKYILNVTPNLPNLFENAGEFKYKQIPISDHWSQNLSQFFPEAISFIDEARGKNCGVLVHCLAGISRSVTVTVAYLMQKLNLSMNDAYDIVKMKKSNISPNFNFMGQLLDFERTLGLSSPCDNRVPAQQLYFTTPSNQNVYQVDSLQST

Turning to `O=C(O)c1ccc(OCCn2ccnc2)cc1`, in [1], the cell count is 490. Moreover, the inhibition in assay [1] is -6.5% (inactive); in assay [2], -141% (inactive); in assay [4], 26.5% (inactive); in assay [9], 0.065% (inactive). Besides, in assay [2], the nuclei count is 185%. The z-score in assay [3] (setting [10]) is -0.78; in [3] (setting [11]), -1.02; in assay [3] (setting [12]), 1.25. Besides, the fluorescence slope in assay [5] was -0.473 (inactive). Also, the NADPH fluorescence slope in [6] was -0.000213 (inactive). Further, the slope in assay [7] was 0.00534 (inactive). Moreover, the compound was called inactive in [8].

As to `COc1ccc(C2CC(C(F)(F)F)n3ncc(C(=O)NCC4CCCO4)c3N2)cc1OC` (stereo unspecified), in assay [1], the cell count worked out at 536. The inhibition in assay [1] was -1.8% (inactive); in [2], 12.3% (inactive); in assay [4], 3.66% (inactive); in assay [9] it was -9.44% (inactive). This compound also came in with a nuclei count in assay [2] of 132%. The z-score in [3] (setting [10]) was -0.241; in assay [3] (setting [11]) it was -1.11; in assay [3] (setting [12]) it was 1.35. Moreover, the fluorescence slope in [5] was -0.51 (inactive). The NADPH fluorescence slope in assay [6] was -6.1e-05 (inactive). The slope in assay [7] was 0.00469 (inactive). In addition, the compound was called inactive in assay [8].

Turning to `CCNc1nc(NC(C)C)nc(N(C#N)C(C)C(=O)N(C)C)n1` (stereo unspecified), the cell count in assay [1] amounted to 330. For the same compound, the inhibition was -31.8% (inactive) in assay [1], -39.6% (inactive) in assay [2], -12.3% (inactive) in [4] and 19.9% (inactive) in assay [9]. Besides, in assay [2], the nuclei count came to 134%. Moreover, the results for the z-score in assay [3] (setting [10]), in assay [3] (setting [11]) and in [3] (setting [12]) were -0.102, -1.64 and 0.749, respectively. For the same compound, the fluorescence slope in [5] was -0.445 (inactive). For the same compound, the NADPH fluorescence slope in [6] was -0.000124 (inactive). Moreover, the slope in [7] is 0.00585 (inactive). The compound was called inactive in assay [8].

In the case of `Cc1cc(=O)oc(C)c1C(=O)N1CCN(Cc2ccc3c(c2)OCO3)CC1`, the cell count in [1] came out at 387. The inhibition was -8.4% (inactive) in assay [1], -58.3% (inactive) in assay [2], 9.42% (inactive) in assay [4] and 21.2% (inactive) in [9]. In assay [2], this compound gave a nuclei count of 158%. Moreover, the z-score is -0.184 in [3] (setting [10]), -0.833 in assay [3] (setting [11]) and -0.4 in assay [3] (setting [12]). Also, the fluorescence slope in assay [5] was -0.451 (inactive). Besides, the NADPH fluorescence slope in assay [6] was -0.000128 (inactive). Moreover, the slope in [7] was 0.00491 (inactive). Also, the call in [8] was inactive.

For the compound `COCCN(C(=O)Nc1ccccc1)c1ccccc1C`, the cell count in assay [1] amounted to 443. Further, the inhibition in [1] is -5.7% (inactive); in assay [2], -107% (inactive); in assay [4], -3.95% (inactive); in assay [9] it was -5.98% (inactive). Also, the nuclei count in [2] came to 186%. Besides, the z-score in [3] (setting [10]) is -1.02; in assay [3] (setting [11]) it was -0.17; in assay [3] (setting [12]), -0.3. In addition, in [5], the fluorescence slope was -0.32 (inactive). For the same compound, the NADPH fluorescence slope in assay [6] is 6.1e-06 (inactive). Besides, the slope in assay [7] is 0.00472 (inactive). Moreover, the result in assay [8] was inactive.

Regarding `N#CC1=C(SCC(=O)c2ccccc2)NC2=C(C(=O)CCC2)C1c1ccco1` (stereo unspecified), in assay [1], the cell count was 310. The inhibition in assay [1] was -8% (inactive); in assay [2], -43.4% (inactive); in assay [4], 1.42% (inactive); in [9], -15.7% (inactive). The nuclei count in assay [2] is 91.7%. Moreover, the z-score in [3] (setting [10]) was -2.24; in assay [3] (setting [11]), 2.65; in [3] (setting [12]) it was -0.86. Also, in assay [5], the fluorescence slope is -0.435 (inactive). For the same compound, the NADPH fluorescence slope in [6] is -3.2e-05 (inactive). The slope in [7] is 0.00719 (inactive). Besides, in [8], the outcome was inactive.

`O=S(=O)(c1ccc(Cl)cc1)N1CCC(N2CCCCCC2)CC1`: in assay [1], the cell count was found to be 450. The inhibition in assay [1] was -23.8% (inactive); in [2], -135% (inactive); in assay [4], 11% (inactive); in assay [9] it was 121% (active). Besides, in [2], the nuclei count turned out to be 160%. Also, the z-score was -0.279 in assay [3] (setting [10]), -1.42 in assay [3] (setting [11]) and 0.26 in [3] (setting [12]). The fluorescence slope in [5] was -0.321 (inactive). In addition, in [6], the NADPH fluorescence slope was 6.3e-06 (inactive). For the same compound, the slope in [7] was 0.0047 (inactive). Moreover, the outcome in [8] was inactive.

For `Cc1ccc(C)c(OCc2nnc(NC(=O)c3ccco3)s2)c1`, the cell count in assay [1] turned out to be 656. In addition, the inhibition in assay [1] is -2.1% (inactive); in assay [2], 37.1% (inactive); in assay [4], -4.27% (inactive); in [9] it was -2.58% (inactive). The same compound returned a nuclei count in assay [2] of 191%. Besides, the z-score was -0.0885 in assay [3] (setting [10]), 2.13 in [3] (setting [11]) and -0.0889 in assay [3] (setting [12]). In assay [5], the fluorescence slope was -0.389 (inactive). Further, the NADPH fluorescence slope in assay [6] is -5.4e-05 (inactive). The slope in assay [7] was 0.0056 (inactive). For the same compound, the call in [8] was inactive.

For `O=C(CNC1=NCCC1)c1ccc2c(c1)OCCO2`, the cell count in assay [1] was 488. The inhibition in assay [1] was -10.2% (inactive); in assay [2], -73% (inactive); in assay [4], 28.6% (inactive); in assay [9] it was -8.59% (inactive). For the same compound, the nuclei count in [2] came to 161%. The results for the z-score in [3] (setting [10]), in assay [3] (setting [11]) and in assay [3] (setting [12]) were -0.692, -1.12 and -0.547, respectively. Further, the fluorescence slope in assay [5] is -0.485 (inactive). Further, in assay [6], the NADPH fluorescence slope is -0.000113 (inactive). For the same compound, the slope in assay [7] was 0.006 (inactive). The compound was classed as inactive in assay [8].

In the case of `Cc1cc(=O)oc(C)c1C(=O)NCCNC(=O)c1c(C)cc(=O)oc1C`, in assay [1], the cell count was found to be 496. The inhibition in assay [1] is -5.9% (inactive); in assay [2], -127% (inactive); in assay [4] it was -14% (inactive); in assay [9], -8.5% (inactive). The compound also registered a nuclei count in [2] of 140%. Further, the z-score in [3] (setting [10]) was 0.642; in assay [3] (setting [11]), -0.299; in assay [3] (setting [12]), 1.3. In addition, the fluorescence slope in [5] is -0.534 (inactive). For the same compound, the NADPH fluorescence slope in assay [6] was -3.6e-05 (inactive). Besides, in assay [7], the slope is 0.0046 (inactive). Moreover, in [8], the outcome was inactive.

On to `Nc1nc(NC(=O)Cc2ccccc2)nn1-c1ccccc1`, for which the cell count in [1] is 330. The inhibition is -5.8% (inactive) in assay [1], 16% (inactive) in assay [2], 9.42% (inactive) in [4] and 14.3% (inactive) in [9]. The same compound came in with a nuclei count in assay [2] of 153%. Moreover, the z-score in [3] (setting [10]) is -1.12; in assay [3] (setting [11]), 1.13; in assay [3] (setting [12]), 0.973. In assay [5], the fluorescence slope is -0.381 (inactive). In addition, the NADPH fluorescence slope in assay [6] was -0.000121 (inactive). The slope in [7] is 0.00768 (inactive). Moreover, the compound was called inactive in assay [8].

On to `COc1cc(C2C(C#N)=C(N)Oc3cc(C)n(Cc4ccccn4)c(=O)c32)cc2c1OCO2` (stereo unspecified), for which the cell count in assay [1] turned out to be 433. For the same compound, the inhibition in assay [1] is 6.2% (inactive); in assay [2], -56.2% (inactive); in [4], 11.4% (inactive); in assay [9] it was -11.1% (inactive). In assay [2], this compound came in with a nuclei count of 88.8%. The z-score in assay [3] (setting [10]) was -2.67; in assay [3] (setting [11]) it was -0.393; in assay [3] (setting [12]), 1.97. Moreover, the fluorescence slope in assay [5] is -0.442 (inactive). Also, the NADPH fluorescence slope in assay [6] was -1.2e-05 (inactive). Further, in [7], the slope is 0.00753 (inactive). The result in assay [8] was inactive.

One may read the inhibition as the change of the read-out against control, counted positive when it falls.
